# Screens: PubChem, Broad Institute
# MITF TRPM1 HTS: activators of MITF-driven TRPM1 promoter reporter, primary screen, cell-based, SK-MEL-5, luciferase, single point; 0.75% of 300,000 active; SK-MEL-5 TRPM1-promoter luciferase, 24 h; % of positive control, neutral wells = 0; activation, % at 12.5 µM; AID 588334, 2011;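 active = mean activation of at least 80% with every replicate also reaching 80%; inconclusive = mean reaches 80% but some replicate falls short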;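 also: 0% = neutral control wells and 100% = parthenolide positive control wells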
# esBAF inh: Bmi1 luciferase reporter increase in mESCs, primary screen, esBAF inhibitor project, mouse ES cells, Bmi1 luciferase knock-in, single point; 24 h; 100% = twice the neutral-well signal; 2% of 350,000 active; reporter increase, % at 12.5 µM; in the data active = activation above about 40%; inconclusive = no clear call, values can overlap the other calls;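 also: 0% = median of the plate's neutral control wells and 100% = double that signal; a rise in the Bmi1 reporter signal indicates esBAF inhibition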
# Wnt act: Wnt/beta-catenin pathway activators, primary screen, cell-based, plate reader, single point. Wnt/beta-catenin reporter cell assay, activator. 1.2% of 300,000 active. activation, % at 9.35 µM. AID 743398, 2014; in the data active = activation above about 30%, passing the limit was not always enough; inconclusive = no clear call, values can overlap the other calls;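 also: 0% = neutral control wells and 100% = positive control wells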
# CASP6 VEID inh: human caspase-6 inhibitors, primary screen, biochemical, VEID-R110 fluorescence, single point, set 2 | P55212 | purified caspase-6, Z-VEID-R110 cleavage fluorescence | inhibition, % at 12.5 µM | 0.53% of 350,000 active;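 active = mean inhibition across replicates at least about 35%, with every replicate also reaching that limit, limit read from the data; inconclusive = only one of the two criteria met; inactive = neither criterion met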;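 also: 0% = median of neutral control wells and 100% = no fluorescence left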
# Target sequence (P55212 24-179 limits assumed): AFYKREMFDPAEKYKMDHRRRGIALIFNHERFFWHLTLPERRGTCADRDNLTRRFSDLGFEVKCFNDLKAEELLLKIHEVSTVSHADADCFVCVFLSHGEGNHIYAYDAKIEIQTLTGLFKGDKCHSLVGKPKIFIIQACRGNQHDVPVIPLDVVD
# Target sequence (P55212 194-293 limits assumed): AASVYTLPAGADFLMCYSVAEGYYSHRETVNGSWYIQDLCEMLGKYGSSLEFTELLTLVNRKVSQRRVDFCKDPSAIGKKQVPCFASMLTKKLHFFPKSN
# Xi reactivation: activators of inactive X chromosome reactivation, primary screen, imaging, XiGFP fibroblasts, GFP high-content imaging, set 2; XiGFP mouse fibroblasts, % GFP-positive cells imaging, 3 d; cells co-treated with 5-aza-dC sensitizer; scaled so ellipticine positive control = 100%; AID 743238, 2013; 0.055% of 360,000 active; activation, % at 7.58 µM;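 active = mean normalized replicate activation at least 10% and every replicate at or above 10%; inconclusive = only one of the two criteria met; inactive = mean below 10% and not all replicates reach 10%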;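 also: 0% = median of on-plate neutral control wells and 100% = ellipticine 6 µM median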
#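 Schedule: 3 d treatment, 15 min room-temperature fixation; system: 68-5-11 XiGFP fibroblast line; buffer or medium: DMEM plus 5-aza-dC sensitizer; control set: ellipticine 6 µM positive control; compound: one concentration, pinned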
# NSD2 inh: NSD2 histone methyltransferase inhibitors, primary screen, biochemical, AlphaScreen, single concentration, set 2 | Histone-lysine N-methyltransferase NSD2 (Homo sapiens), O96028 | NSD2 peptide methylation, 120 min | inhibition, % at 12.5 µM | 0.54% of 310,000 active; in the data active = inhibition above about 50%
# Ring1 derepress: Ring1 mRNA increase in mouse ESCs, confirmation, esBAF inhibitor project, cell-based, mouse ESC, RT-qPCR, cherry-pick; shares compounds with esBAF inh; mouse ESC E14, Ring1 mRNA RT-qPCR fold change; fold change at 33 µM; 550 tested, under 10 active; AID 743176, 2013;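 active = Ring1 gene expression raised more than 2-fold over untreated cells in both replicates at either tested dose; inconclusive = only one replicate above 2-fold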;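 also: Ring1 transcript normalised to actin housekeeping signal by TaqMan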
# Fgf4 repress: Fgf4 mRNA decrease in mouse ESCs, confirmation, esBAF inhibitor project, cell-based, mouse ESC, RT-qPCR, cherry-pick | shares compounds with esBAF inh | mouse ESC E14, Fgf4 mRNA qPCR fold change; active compounds read low | Fgf4 expression fold change at 33 µM | 4% of 550 active | AID 743177, 2013;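 active = Fgf4 expression under 0.8 fold of control in both repeat measurements at one or both tested doses; inconclusive = under 0.8 fold in just a single repeat measurement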;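 also: Fgf4 transcript normalised to actin in duplex TaqMan qPCR; cells exposed to compound for 24 h before lysis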
# esBAF Bmi1 qPCR: esBAF inhibition via Bmi1 de-repression, confirmation, cell-based, RT-qPCR, mouse ESC, single point, cherry-pick. AID 743180, 2013. mouse ESE14 ES cells, Bmi1 mRNA qPCR fold; active compounds read high. fold change at 33 µM. shares compounds with esBAF inh. 550 tested, under 10 active;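 active = Bmi1 expression fold change above 6 at either tested concentration, seen in replicate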;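 also: higher fold means more Bmi1 de-repression and stronger esBAF inhibition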
# A549 tox SP: A549 cell cytotoxicity, cytotoxicity control, plate reader, single point, cherry-pick | shares compounds with esBAF inh | cell viability change % (negative = cytotoxic), % at 25 µM, hits read low | 550 tested, under 10 active | AID 743188, 2013; call rule not given here
# HepG2 tox SP: HepG2 cell cytotoxicity, cytotoxicity control, plate reader, single point, cherry-pick | active compounds read low | 4% of 550 active | shares compounds with esBAF inh | activity change, negative = inhibition, % at 25 µM; in the data active = activity change below about -50%
# HEK293 cytotox SP: HEK293 cell cytotoxicity, cytotoxicity control, plate reader, single point, cherry-pick. 3% of 550 active. shares compounds with esBAF inh. activity change, negative = inhibition, % at 25 µM, hits read low; in the data active = activity change below about -38%, passing the limit was not always enough
# Numbers without * were called inactive; ? = inconclusive; nt = no result shown. An excerpt weighted towards active compounds, which were near 3% of everything screened.
SMILES,MITF TRPM1 HTS,esBAF inh,Wnt act,CASP6 VEID inh,Xi reactivation,NSD2 inh,Ring1 derepress,Fgf4 repress,esBAF Bmi1 qPCR,A549 tox SP,HepG2 tox SP,HEK293 cytotox SP
Cc1ccc(-c2nc3ccccc3[nH]2)cn1,33,63*,0,2,0,0,0.9,1.4,1.4,-30,-38,-28
CC1(C)C=Cc2cc(-c3coc4cc(O)cc(O)c4c3=O)cc(O)c2O1,35,68*,23,2,nt,nt,1.4,0.97,1.4,7,-41,-8
O=C(N/N=C/c1ccc[nH]1)c1ccc(O)cc1,19,nt,-2,4,0,-3,nt,nt,nt,nt,nt,nt
Nc1c(C(=O)Nc2ccccc2)sc2nc3c(c(-c4ccco4)c12)CCC3,29,20,nt,nt,nt,-3,nt,nt,nt,nt,nt,nt
Cc1ccc(NC(=O)C(=O)Nc2ccc(C)cn2)nc1,79,57*,2,-3,0,-2,0.97,1.1,1.1,-17,-28,-13
CCC(c1nc2ccccc2[nH]1)n1c(-c2cnccn2)nc2ccccc21 (configuration not stated),nt,nt,-2,4,0,nt,nt,nt,nt,nt,nt,nt
COc1ccc(-c2nn(-c3ccccc3)cc2C(=O)O)cc1,4,6,-2,0,0,nt,nt,nt,nt,nt,nt,nt
Cc1noc(C)c1NC(=O)Nc1ccc2c(c1)C(=O)N([C@H](C)CO)C[C@@H](C)[C@@H](CN(C)S(=O)(=O)c1ccc(F)cc1)OCCCC[C@H](C)O2,nt,4,nt,-1,-1,nt,nt,nt,nt,nt,nt,nt
Cc1ccsc1CN(C)C(=O)C1CCC(=O)N(CCc2cccc(F)c2)C1 (configuration not stated),48,65*,0,2,0,1,1.4,0.97,1.7,-6,-21,-9
CO[C@@H]1CN(C)C(=O)c2ccc(NC(=O)c3nc4ccccc4s3)cc2OC[C@@H](C)N(Cc2cccnc2)C[C@@H]1C,nt,12,nt,nt,0,nt,nt,nt,nt,nt,nt,nt
COc1cc(Cl)ccc1OCc1cc(C(=O)N(C)Cc2cccc3cnccc23)no1,45,71*,11,-1,0,29,1.2,1.1,1.5,-7,-13,-31
CC(=O)NC[C@H]1[C@@H](c2ccc(-c3ccccc3F)cc2)[C@@H](CO)N1C(C)=O,nt,-4,nt,0,0,nt,nt,nt,nt,nt,nt,nt
CCCNC(=O)Nc1ccc2c(c1)OC[C@H](C)N(C(=O)C1CC1)C[C@@H](C)[C@@H](OC)CN(C)C2=O,nt,-5,nt,-8,-1,nt,nt,nt,nt,nt,nt,nt
Cn1c(/N=C(\N)c2ccccc2)nc2ccccc21,nt,83*,4,0,0,-1,1.2,0.87,1.7,-8,-5,-12
COc1cc(C=O)c(Br)cc1OCc1ccc(C)cc1,21,81*,nt,nt,nt,-4,1.5,1.1,1.9,-5,3,-11
CCc1cccc(NC(=O)NC2CCCCC2)c1,7,-18,nt,nt,nt,3,nt,nt,nt,nt,nt,nt
